In ChEMBL document CHEMBL3124817, “Design and synthesis of thiazole derivatives as potent FabH inhibitors with antibacterial activity” (Eur J Med Chem, 2014):
Converted amounts (≈) assume the structure as drawn.

How the values were obtained:
[1] = Inhibition of Escherichia coli N-terminal His-tagged FabH expressed in Escherichia coli BL21(DE3) using holo-acyl carrier protein as substrate preincubated for 1 min followed by acetyl-CoA addition measured after 25 mins by liquid scintillation counting analysis
Method in brief: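 His-tagged FabH purified by Ni–NTA. Reaction: 1 nM FabH, […], 20 mM sodium phosphate pH 7.0, 0.5 mM DTT, 0.25 mM MgCl₂, 1 min preincubation. Started with 25 μM acetyl-CoA plus 0.75 μCi [³H]acetyl-CoA for 25 min. Stopped with cold TCA, protein pellet counted by liquid scintillation. Inhibitors from DMSO stock, final DMSO ≤2%; IC50 determined.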

[2] = Cytotoxicity against human macrophages after 24 hrs by MTT assay; format: cell-based, Macrophage
Method in brief: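 Human macrophages in DMEM with 10% FBS and antimycotic, 1.8×10^4 cells/well. Compounds at 160, 40, 10, 2.5, 0.25 μg/mL in 10% DMSO, 24 h at 37 °C under 5% CO₂. Then MTT for 4 h, formazan dissolved in DMSO, absorbance difference 570/630 nm as viability. CC50 by curve fitting; untreated cells as negative control.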

Escherichia coli = assay: Antibacterial activity against Escherichia coli ATCC 35218 after 24 hrs by MTT assay; format: functional; details: ATCC 35218, 24 h
Method in brief: (§1)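 Broth microdilution in sterile liquid MH medium; compounds from 1 mg/mL DMSO stock, serially diluted. Inoculum about 10^5 cfu/mL, 37 °C for 24 h. MIC read visually, then MTT (2 mg/mL in PBS pH 7.4) added for 4–5 h at room temperature. Dye extracted with acidified isopropanol for 12 h, OD at 550 nm.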

Pseudomonas aeruginosa = assay: Antibacterial activity against Pseudomonas aeruginosa ATCC 13525 after 24 hrs by MTT assay; format: functional; details: ATCC 13525, 24 h; method in brief: as §1
Bacillus spizizenii = assay: Antibacterial activity against Bacillus subtilis ATCC 6633 after 24 hrs by MTT assay; format: functional; details: ATCC 6633, 24 h; method in brief: as §1
Staphylococcus aureus = assay: Antibacterial activity against Staphylococcus aureus ATCC 6538 after 24 hrs by MTT assay; format: functional; details: ATCC 6538, 24 h; method in brief: as §1

SMILES	IC50 [1] [µM]	pIC50 [1]	MIC (Escherichia coli) [µg/mL]	MIC (Pseudomonas aeruginosa) [µg/mL]	MIC (Bacillus spizizenii) [µg/mL]	MIC (Staphylococcus aureus) [µg/mL]	CC50 at 24 h [2] [µM]
O=C(Cc1ccc(Cl)cc1)Nc1nc(-c2ccc(Br)cc2)cs1	34.7	4.46	–	–	–	–	286
O=C(Cc1cccc(Cl)c1)Nc1nc(-c2ccc(Br)cc2)cs1	9.3	5.27	6.25 (≈ 15.3 µM)	12.5 (≈ 30.7 µM)	–	–	194
O=C(Cc1cccc(Br)c1)Nc1nc(-c2ccc(Br)cc2)cs1	5.8	5.01	1.56 (≈ 3.45 µM)	3.13 (≈ 6.92 µM)	1.56 (≈ 3.45 µM)	–	220
COc1cccc(CC(=O)Nc2nc(-c3ccc(Br)cc3)cs2)c1	6.6	5.25	12.5 (≈ 31 µM)	3.13 (≈ 7.76 µM)	6.25 (≈ 15.5 µM)	3.13 (≈ 7.76 µM)	192
O=C(Nc1nc(-c2ccc(Br)cc2)cs1)c1ccccc1	> 100	–	–	–	–	–	–
CCOc1cccc(CC(=O)Nc2nc(-c3ccc(Br)cc3)cs2)c1	–	–	50 (≈ 120 µM)	25 (≈ 59.9 µM)	50 (≈ 120 µM)	> 100	–
O=C(Nc1nc(-c2ccccc2)cs1)c1ccccc1	> 100	–	–	–	–	–	–
CC1(C)S[C@@H]2[C@H](NC(=O)Cc3ccccc3)C(=O)N2[C@H]1C(=O)O [PENICILLIN G]	4.9	–	–	–	–	–	229

Further lines, with some results ahead:

IC50 [1] [µM]	pIC50 [1]	MIC (Escherichia coli) [µg/mL]	MIC (Pseudomonas aeruginosa) [µg/mL]	MIC (Bacillus spizizenii) [µg/mL]	MIC (Staphylococcus aureus) [µg/mL]	SMILES	CC50 at 24 h [2] [µM]
48.1	4.32	–	–	–	–	O=C(Cc1ccc(Br)cc1)Nc1nc(-c2ccc(Br)cc2)cs1	315
12.3	4.91	–	–	–	–	O=C(Cc1cccc(Cl)c1)Nc1nc(-c2ccccc2)cs1	264
26.9	4.57	–	–	–	–	O=C(Cc1cccc(Br)c1)Nc1nc(-c2ccccc2)cs1	257
–	–	–	25 (≈ 77.1 µM)	–	–	COc1cccc(CC(=O)Nc2nc(-c3ccccc3)cs2)c1	–
29.3	4.53	–	–	–	–	O=C(Cc1ccc(F)cc1)Nc1nc(-c2ccc(Br)cc2)cs1	264
38.4	4.42	–	–	–	–	O=C(Cc1ccc(F)cc1)Nc1nc(-c2ccccc2)cs1	318
41.8	4.38	–	–	–	–	O=C(Cc1ccc(Cl)cc1)Nc1nc(-c2ccccc2)cs1	357
–	–	50 (≈ 148 µM)	50 (≈ 148 µM)	> 100	> 100	CCOc1cccc(CC(=O)Nc2nc(-c3ccccc3)cs2)c1	–
